rCAG RNA binder = binders of r(CAG) RNA repeats, primary screen, biochemical, fluorescence; r(CAG) RNA repeat, TO-PRO-1 dye displacement fluorescence; inhibition, % at 3 µM; 370,000 compounds, 1.3% hits; AID 651821, 2012;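 active means inhibition above the plate cutoff, the mean of all test compounds on that plate plus 3 SD, cut at about 35% in these data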;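 further: 0% = DMSO alone and 100% = 100 µM mitoxantrone as full dye displacement; higher means more dye released from RNA so lower well fluorescence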
LEDGF integ inh = blockers of LEDGF/p75-dependent integrase strand transfer – biochemical, TR-FRET, high throughput, primary screen; HIV-1 integrase (with human LEDGF/p75); TR-FRET IN-LEDGF/p75 DNA integration, Eu/Cy5; inhibition, % at 3.7 µM; 370,000 compounds, 0.64% hits; AID 743269, 2014;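 active means inhibition above the screen-wide mean plus 3 SD, cut at about 13% in these data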;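 further: signal is the Cy5 over europium emission ratio at 671 and 618 nm; 0% = plate median of compound wells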
HTRA1 inh = HTRA1 serine protease inhibitors, primary screen, biochemical, fluorescence polarization, HTS; recombinant HTRA1, FP-rhodamine activity-based probe; inhibition, % at 5.96 µM; 340,000 compounds, 0.5% hits; AID 504803, 2011; Q92743; in the data active means inhibition above about 36%;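 further: 0% = enzyme with DMSO and 100% = wells lacking enzyme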
PRMT1 inh = PRMT1 methyltransferase inhibitors, primary screen, biochemical, fluorescence polarization. 370,000 compounds, 1.3% hits. recombinant PRMT1, activity-based probe fluorescence polarization. AID 652257, 2013. Protein arginine N-methyltransferase 1 (Homo sapiens), Q99873. inhibition, % at 2.79 µM;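 active means inhibition above about 21% made by adding two undisclosed values, limit read from the data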
DAGLB inh = DAGLB lipase inhibitors, primary screen, biochemical, fluorescence, HTS. Diacylglycerol lipase-beta (Homo sapiens), Q8NCG7. HEK293T DAGLB membrane lysate, EnzChek fluorogenic substrate. inhibition, % at 5.17 µM. 340,000 compounds, 0.059% hits. AID 504411, 2011; in the data active means inhibition above about 34%;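 further: 0% = enzyme with vehicle and 100% = wells lacking enzyme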
Target sequence (Q8NCG7 whole entry, looked up): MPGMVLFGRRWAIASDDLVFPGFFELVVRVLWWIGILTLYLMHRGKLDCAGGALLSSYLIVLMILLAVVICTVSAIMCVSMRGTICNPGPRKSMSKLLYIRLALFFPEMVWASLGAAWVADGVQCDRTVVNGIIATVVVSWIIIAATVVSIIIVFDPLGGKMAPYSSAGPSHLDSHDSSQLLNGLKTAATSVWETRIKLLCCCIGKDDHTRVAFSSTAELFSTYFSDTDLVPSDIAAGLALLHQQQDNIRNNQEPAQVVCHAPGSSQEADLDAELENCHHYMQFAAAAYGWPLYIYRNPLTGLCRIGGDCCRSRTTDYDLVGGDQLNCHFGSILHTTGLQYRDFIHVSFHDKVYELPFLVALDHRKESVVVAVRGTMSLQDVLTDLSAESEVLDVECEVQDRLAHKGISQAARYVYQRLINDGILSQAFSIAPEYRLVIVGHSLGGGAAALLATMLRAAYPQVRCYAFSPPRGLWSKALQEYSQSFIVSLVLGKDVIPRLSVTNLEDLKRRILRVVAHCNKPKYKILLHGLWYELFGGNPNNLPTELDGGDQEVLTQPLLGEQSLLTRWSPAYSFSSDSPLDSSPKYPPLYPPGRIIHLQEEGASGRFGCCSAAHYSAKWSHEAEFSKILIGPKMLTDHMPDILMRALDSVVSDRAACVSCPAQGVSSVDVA
ABHD4 inh = ABHD4 inhibitors, primary screen, biochemical, fluorescence polarization, mouse. purified mABHD4, FP-Rh probe fluorescence polarization. inhibition, % at 8.92 µM. 370,000 compounds, 0.54% hits. AID 720543, 2013;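 active means inhibition exceeding the mean over every tested compound plus 3 SD, cut at about 30% in these data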;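 further: 0% = plate median of compound wells and 100% = S159A mutant with DMSO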
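Doses – 8.92 µM, single dose · Material – wild-type mouse ABHD4 protein · Replication – single well per compound (singlicate) · Measure – percent inhibition of probe binding, normalized to plate controls · Schedule – 45 min compound pre-incubation plus 60 min probe step, 25 °C · Detection – fluorescence polarization with parallel and perpendicular emission, 525/598 nm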
PRMT1 inh conf = PRMT1 methyltransferase inhibitors, confirmation, biochemical, fluorescence polarization, triplicate; shares compounds with PRMT1 inh; recombinant His-PRMT1, activity-based probe fluorescence polarization; inhibition, % at 2.79 µM; 3,300 compounds, 42% hits; AID 687036, 2013;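 active means mean inhibition across replicates above the hit cutoff derived for the earlier primary screen, cut at about 22% in these data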
An asterisk follows results filed as active; · = no result given. In the library only some 3.2% were active in any assay of this set; here they are far more common.

SMILES | rCAG RNA binder | LEDGF integ inh | HTRA1 inh | PRMT1 inh | DAGLB inh | ABHD4 inh | PRMT1 inh conf
Cc1ccc(S(=O)(=O)N2[C@@H](c3ccc(C#N)cc3)C(C(=O)O)=C[C@H]2C(C)(C)C)cc1 | 31 | 4 | -5 | 1 | 3 | -2 | ·
CC(C)(C)c1nnc(SCC(=O)c2ccccc2)n(N)c1=O | 4 | -2 | 6 | 75* | -14 | 0 | 57*
C[C@@H](O)CNC(=O)c1[nH]cnc1C(=O)Nc1cccc(Cl)c1 | 1 | -1 | -5 | 2 | 1 | 4 | ·
O=C(NCC(=O)N1CC=C(c2ccccc2)CC1)c1ccco1 | 0 | -7 | -4 | 3 | 0 | 3 | ·
CCN(CC)CCSC(=O)C(c1ccccc1)c1ccccc1 | -1 | 2 | · | 76* | · | 0 | 40*
Cc1cccc(N2C(=O)CC(N3CCC(c4nc5ccccc5[nH]4)CC3)C2=O)c1 (configuration not stated) | -3 | 0 | -1 | 47* | -1 | 4 | 3
O=c1[nH]c(-[n+]2ccc3ccccc3c2)c(/C=N/N=C(\[O-])c2ccccc2)s1 | -5 | -1 | 6 | 54* | 4 | 5 | 1
CCOC(=O)C1CCCN(C(=O)Cn2sc3nc(C)cc(C)c3c2=O)C1 (configuration not stated) | · | · | 7 | · | 2 | · | ·
O=C1CSC(=S)N1/N=C/c1cccnc1 | 6 | 1 | -1 | 48* | 1 | 11 | 8
COCCSc1ccccc1C(=O)Nc1ccccc1C#N | -2 | 0 | -1 | -2 | 1 | 6 | ·
CN(CC(=O)Nc1ccccc1Cl)C(=O)COC(=O)CSc1ccc(F)cc1 | -4 | 1 | 3 | -5 | 0 | -3 | ·
COC(=O)C[C@@H]1C[C@H]2c3cc(NC(=O)C4CCC4)ccc3O[C@H]2[C@@H](CO)O1 | 0 | -2 | 6 | 1 | 1 | 7 | ·
CCc1cc2c(=O)n(Cc3ccco3)c(SCC(=O)N3CCCc4ccccc43)nc2s1 | 8 | 6 | -52 | 46* | -3 | 1 | 10
CC(C)C(=O)N(c1ccc2oc(=O)sc2c1)S(=O)(=O)c1cccs1 | 9 | -5 | 19 | 53* | 15 | -9 | 8
COc1ccc(O)c(/C=c2/sc3nc4cc(C)c(C)cc4n3c2=O)c1 | 21 | 1 | -56 | 39* | -2 | 9 | 70*
Cc1ccc(SC2=C(N(C)C)C(=O)c3ccccc3C2=O)cc1 | 6 | -6 | 23 | 52* | 10 | 28 | 49*
CC(=O)c1ccc(N2CCN(S(=O)(=O)c3ccc4c(c3)NC(=O)CC(=O)N4)CC2)cc1 | 3 | 1 | -5 | 1 | 1 | 4 | ·
COc1ccc(N=c2scc(-c3ccc(OC)cc3)n2CCO)cc1 | -5 | 3 | 1 | 36* | 0 | 6 | 8
O=C1CCC/C(=N/NC(=O)c2sc3ccccc3c2Cl)C1 | -41 | -3 | -13 | 85* | -14 | 7 | 8
COC(=O)C1CN(Cc2ccc(OC)cc2)CCS(=O)(=O)N1Cc1cn(Cc2ccc(F)cc2)nn1 (configuration not stated) | 0 | -2 | · | 2 | · | -1 | ·
Nc1cccc(-c2cnc3ccccc3n2)c1 | 1 | 2 | 6 | -2 | 2 | 2 | ·
O=C(NCc1ccccc1)[C@@H]1CCCN1C(=O)[C@H]1CCCN1C(=O)c1ccccc1C(F)(F)F | -3 | -2 | · | 2 | · | -1 | ·
Cc1ccc(-c2cc(C(=O)N(C)CC(=O)Nc3ccccc3Br)c3ccccc3n2)o1 | 5 | 3 | -26 | 30* | 0 | 3 | 39*
Cc1nc2ccccc2c2nc(NC(=O)C(F)(F)F)nn12 | 0 | 1 | 2 | -1 | -2 | 1 | ·
O=S(=O)(CCSc1ccccn1)c1nc2ccccc2s1 | -1 | 3 | -10 | 26* | 0 | -5 | 13
SMILES | rCAG RNA binder | LEDGF integ inh | HTRA1 inh | PRMT1 inh | DAGLB inh | ABHD4 inh | PRMT1 inh conf
O=C(C(=O)c1ccc(O)c(O)c1)c1ccc(O)c(O)c1 | 3 | -3 | 1 | 3 | 0 | -3 | ·
Cc1ccc(S(=O)(=O)n2nc(-c3ccco3)nc2SCc2ccccc2)cc1 | 9 | 2 | 4 | 25* | -2 | -8 | 12
O=C(OCCN1C(=O)c2cccc3c(N4CCOCC4)ccc(c23)C1=O)c1ccc(Cl)cc1 | -4 | 6 | 0 | 29* | -8 | 2 | 1
COc1cc2c(cc1NC(=O)/C=C/c1cc(OC)c(OC)c(OC)c1)oc1ccccc12 | 14 | 0 | -56 | -1 | -3 | -16 | ·
CC(=O)N(C(C)=O)c1cccc(N(Cc2ccccc2)Cc2ccccc2)c1 | 1 | 6 | -15 | -1 | -6 | -19 | ·
COC(=O)c1cccc(-n2c(CCC(=O)O)ccc2-c2cccs2)c1 | 10 | 4 | -1 | 40* | -2 | -7 | 16
COc1cccc(NC(=O)c2nc(S(C)(=O)=O)ncc2Cl)c1 | -1 | -3 | -26 | 40* | -3 | -12 | 14
CCN(CC(=O)Nc1cc(Cl)ccc1C)C(=O)C1CC(=O)N(Cc2ccccc2)C1 (configuration not stated) | -6 | -1 | 1 | 3 | 2 | 4 | ·
O=C(CCC(=O)N1CCOc2ccccc21)N1CCN(c2ccccc2)CC1 | -1 | -3 | -6 | 55* | 0 | 1 | 7
CCNC(=O)C1(C)CCN(C(=O)c2ccc(F)c(Cl)c2)C1 (configuration not stated) | 3 | -2 | · | -1 | · | -1 | ·
O=C(/C=C/c1ccco1)NCC1COc2ccccc2O1 (configuration not stated) | 9 | 0 | -4 | 33* | 6 | -8 | 16
O=S(=O)(c1ccccc1S(=O)(=O)N1CCCCC1)N1CCCCC1 | · | · | -4 | · | 2 | · | ·
Oc1c(C=Nc2ccccc2)sc2ccccc12 | -3 | -1 | -6 | 59* | -6 | -11 | 32*
